Results of several laboratories.
Each line is one published result; the experiments were not run side by side.
Target: Testis-specific serine/threonine-protein kinase 1 (TSSK1B, Homo sapiens, UniProt Q9BXA7)
One construct used (Q9BXA7 1-367): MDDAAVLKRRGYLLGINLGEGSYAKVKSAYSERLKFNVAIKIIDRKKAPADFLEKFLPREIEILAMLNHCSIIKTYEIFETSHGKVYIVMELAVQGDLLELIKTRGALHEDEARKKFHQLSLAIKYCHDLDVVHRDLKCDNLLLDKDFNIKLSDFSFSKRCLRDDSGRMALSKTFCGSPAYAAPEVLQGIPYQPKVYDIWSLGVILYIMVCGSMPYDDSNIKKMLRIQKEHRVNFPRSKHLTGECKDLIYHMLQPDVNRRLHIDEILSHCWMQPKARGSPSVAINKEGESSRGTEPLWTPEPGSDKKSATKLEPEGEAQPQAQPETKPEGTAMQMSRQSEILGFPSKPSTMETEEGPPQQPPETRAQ

`Cc1nc(N2CC[C@@H](O)C2)ncc1-c1cc(C(F)(F)F)cc2[nH]ncc12` has a remaining binding of 98% (binding, competition with immobilised ligand; 1 µM).
With `CN1CC(Oc2cnc(C#N)cc2-c2ccn3nc(NC(=O)C4CC4)cc3c2)C1` the inhibition was 9% (enzyme activity, inhibitor; 1 µM).
`O=C(Nc1cnn(-c2csc(C(=O)NC3COC3)c2)c1)Nc1c(F)cccc1Cl` has a remaining activity of 107% (enzyme activity, inhibitor; 5 µM).
For `CCN(CC)CCNC(=O)c1c(C)[nH]c(/C=C2\C(=O)Nc3ccc(F)cc32)c1C`, the inhibition was 20% (enzyme activity, inhibitor; 10 µM).
For `O=C(Nc1cccnn1)N1CC(C/C=C/c2cncc(Oc3ccc(C(F)(F)F)cn3)n2)C1`, the remaining binding was 100% (cell-free assay, competition with immobilised ligand; 1 µM).
For `CNC(=O)c1cc(Oc2ccc(NC(=O)Nc3ccc(Cl)c(C(F)(F)F)c3)cc2)ccn1`, the inhibition was -6% (enzyme activity, inhibitor; 0.3 µM).
With `C[C@H](c1cccc(C#N)c1)n1cc(Cl)cc(C(N)=O)c1=N` the remaining binding was 96% (cell-free assay, competition with immobilised ligand; 1 µM).
With `CNc1cccc2cc(C(=O)Nc3ccc(C(=O)O)cc3)c(=O)[nH]c12` the inhibition was 2.1% (enzyme activity, inhibitor; 10 µM).
`FC(F)(F)c1ccc2c(c1)nc(-c1cccnc1)n2C1CC1` has a remaining binding of 100% (cell-free assay, competition with immobilised ligand; 1 µM).
The remaining activity of `CCCOc1ccc(OC)c(F)c1C(=O)c1ccc(C(=O)N[C@@H]2CNC[C@H]2NC(=O)c2ccc3[nH]ncc3c2)cc1` is reported as 70% (enzyme activity, inhibitor; 10 µM).
The inhibition of `Cc1ccc(Nc2nccc(N(C)c3ccc4c(C)n(C)nc4c3)n2)cc1S(N)(=O)=O` is reported as 1% (enzyme activity, inhibitor; 10 µM).
With `O=C1Nc2ccc(Cl)cc2C1=Cc1cc(Cl)c(O)c(Cl)c1` the remaining signal was 88.2% (cell-free assay; 0.5 µM).
For `CC(=O)C1=C(C)N(c2cccc(C(F)(F)F)c2)C(=O)N[C@@H]1c1ccc(C#N)nc1`, the remaining binding was 100% (cell-free assay, competition with immobilised ligand; 1 µM).
`Cc1ccc(NC(=O)c2ccc(CN3CCN(C)CC3)cc2)cc1Nc1nc(-c2cccnc2)cs1` gave a remaining signal of 100% (cell-free assay; 0.5 µM).
The remaining binding of `Cc1c(NC(=O)c2cc(C(N)=O)nc3cc(F)ccc23)c(C(F)(F)F)nn1Cc1ccc(C(C)(C)C)cc1` is reported as 100% (cell-free assay, competition with immobilised ligand; 1 µM).
`CCOc1cc(-c2nncn2C)ccc1Nc1ncc2cc(C)nc(NCC(C)(C)C)c2n1` gave an inhibition of < 15% (enzyme activity, inhibitor, FRET; 1 µM).
`CN(C)C1CCN(CC#Cc2nn(C3CCCC3)c3nc(NCc4ccccc4)ncc23)C1` (stereo not drawn) gave an inhibition of -8% (enzyme activity, inhibitor, FRET; 10 µM).
The inhibition of `CCCS(=O)(=O)Nc1ccc(F)c(C(=O)c2c[nH]c3ncc(-c4ccc(Cl)cc4)cc23)c1F` is reported as < 10% (enzyme activity, inhibitor; 1 µM).
`Cc1ccc(NC(=O)c2ccc(C)c(C(F)(F)F)c2)cc1C#Cc1nn(C2CCC(O)CC2)c2ncnc(N)c12` (stereo not drawn) gave a remaining signal of 100% (cell-free assay; 10 µM).
The remaining activity of `COc1cc(Cl)c(C(=O)N[C@@H](CN[C@H]2CC[C@@H](N)CC2)Cc2ccc(C#N)cc2)cc1-c1ccc(CN[C@H](C)c2ccc(C)cc2)o1` is reported as 101% (enzyme activity, inhibitor; 1 µM).
The remaining activity of `O=C(Nc1cnn(-c2csc(C(=O)NC3COC3)c2)c1)Nc1ccccc1Cl` is reported as 102% (enzyme activity, inhibitor; 5 µM).
`COc1cc2ncnc(Nc3ccc(Oc4ccccc4)cc3C)c2cc1OC` has an inhibition of 2% (enzyme activity, inhibitor; 1 µM).
`COc1ccc2c(O[C@@H]3C[C@H]4C(=O)N[C@]5(C(=O)O)CC5/C=C\CCCCC[C@H](NC(=O)OC5CCCC5)C(=O)N4C3)cc(-c3csc(NC(=O)C(C)C)n3)nc2c1C` (stereo partly drawn) has a remaining binding of 70% (cell-free assay, competition with immobilised ligand; 1 µM).
`CC(C)(C)c1nc2c(s1)c1nc(N)ncc1c1ccc(NS(=O)(=O)c3c(F)cccc3F)c(F)c12` gave a remaining activity of 88% (enzyme activity, inhibitor, radiometric; 1 µM).
